High-throughput results deposited in PubChem by several laboratories.
Most compounds without a hit are left out; they make up all but 2.5% or so of the library.
SUMO1-SIM PPI: modulators of SUMO1 protein-protein interactions, primary screen, biochemical, uHTS. 0.33% of 360,000 active. inhibition, % at 20 µM. SUMO1 binding to a labelled peptide, TR-FRET, 1 h; in the data active = inhibition above about 37%
DSG3 Ab inh: inhibitors of pemphigus antibody binding to DSG3, primary screen, biochemical, bead-based, flow cytometry, scFv-GFP; 0.48% of 310,000 active; AID 588358, 2011; DSG3-coupled beads, scFv-anti-DSG3-GFP binding; hits give low values; Desmoglein-3 (Homo sapiens), P32926; binding (percent of control), % at 10 µM;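 active = binding more than 3 SD below its plate's average and above zero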;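 also: hits lower antibody fragment binding to DSG3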
MBD2 DNA inh: inhibitors of MBD2 binding to methylated DNA, primary screen, biochemical, TR-FRET, DNA-binding domain, human; Methyl-CpG-binding domain protein 2 (Homo sapiens), Q9UBB5; 0.31% of 370,000 active; MBD2 binding to methylated oligonucleotide; inhibition, % at 4.4 µM; in the data active = inhibition above about 13%
DNMT1 block: human DNMT1 methyltransferase inhibitors, primary screen, biochemical, molecular beacon, fluorescence, HinP1I cleavage, uHTS; 0.83% of 360,000 active; DNA (cytosine-5)-methyltransferase 1 (Homo sapiens), P26358; inhibition (reported as % activation of signal), % at 10 µM; in the data active = inhibition above about 50%
Target sequence (P26358 504-1616 limits assumed): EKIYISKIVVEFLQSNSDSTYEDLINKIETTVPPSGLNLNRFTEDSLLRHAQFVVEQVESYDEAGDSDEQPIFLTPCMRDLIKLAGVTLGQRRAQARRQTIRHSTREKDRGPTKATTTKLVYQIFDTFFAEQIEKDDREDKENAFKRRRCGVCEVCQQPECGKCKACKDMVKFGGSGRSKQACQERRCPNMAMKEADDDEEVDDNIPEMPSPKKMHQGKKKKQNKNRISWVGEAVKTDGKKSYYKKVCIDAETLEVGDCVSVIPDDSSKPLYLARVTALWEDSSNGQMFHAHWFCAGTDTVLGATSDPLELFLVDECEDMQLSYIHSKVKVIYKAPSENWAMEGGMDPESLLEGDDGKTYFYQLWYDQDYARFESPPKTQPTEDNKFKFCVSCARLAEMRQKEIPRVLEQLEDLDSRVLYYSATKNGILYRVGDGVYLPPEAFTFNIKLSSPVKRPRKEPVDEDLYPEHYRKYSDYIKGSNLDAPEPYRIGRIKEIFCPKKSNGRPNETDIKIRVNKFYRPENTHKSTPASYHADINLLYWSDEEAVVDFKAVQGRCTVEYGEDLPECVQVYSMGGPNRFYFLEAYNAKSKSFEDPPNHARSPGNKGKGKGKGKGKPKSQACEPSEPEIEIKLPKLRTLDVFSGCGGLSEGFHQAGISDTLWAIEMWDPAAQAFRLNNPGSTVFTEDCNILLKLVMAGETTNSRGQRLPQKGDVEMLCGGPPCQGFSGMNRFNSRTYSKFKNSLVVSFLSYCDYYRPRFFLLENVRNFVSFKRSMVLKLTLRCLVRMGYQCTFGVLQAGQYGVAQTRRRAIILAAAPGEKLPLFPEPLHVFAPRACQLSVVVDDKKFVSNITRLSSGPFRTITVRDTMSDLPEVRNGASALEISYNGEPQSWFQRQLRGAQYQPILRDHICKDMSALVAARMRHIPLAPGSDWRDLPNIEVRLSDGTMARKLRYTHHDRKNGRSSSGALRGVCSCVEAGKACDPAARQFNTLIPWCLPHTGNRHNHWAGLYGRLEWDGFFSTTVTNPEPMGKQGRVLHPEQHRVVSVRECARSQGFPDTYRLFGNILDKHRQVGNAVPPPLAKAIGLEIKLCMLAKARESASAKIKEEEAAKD
UHRF1 MBD2 ctr: UHRF1 methylated DNA binding inhibitors, primary screen, counter-screen for MBD2 inhibitor project, biochemical, TR-FRET, human UHRF1, single concentration; E3 ubiquitin-protein ligase UHRF1 (Homo sapiens), Q96T88; UHRF1 binding to methylated oligo; inhibition, % at 4.4 µM; 0.75% of 370,000 active; in the data active = inhibition above about 21%;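 also: UHRF1 SRA domain binding a hemimethylated CpG hairpin DNA probe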
NS3 helicase inh: inhibitors of HCV NS3 helicase, primary screen, biochemical, Cy5 molecular beacon fluorescence | inhibition, % at 10.9 µM | Hepatitis C virus NS3 helicase | 0.56% of 290,000 active | NS3 helicase DNA unwinding;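 active = inhibition above the mean of all tested compounds plus 3 SD, set per campaign, cut at about 35% in these data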
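System: Hepatitis C virus NS3 helicase domain fragment enzyme | Reagent: Annealed dual-labelled DNA beacon duplex, ATP-started | Compound dosing: 10.9 µM single point, 0.8% DMSO | Incubation: 1 h reaction at 25 °C, ATP-initiated | Technique: Cy5 fluorescence | Evaluation: Percent inhibition from t60/t0 fluorescence ratio | Benchmarks: Low DMSO, high thioflavine S at 110 µM | Replication: Singlicate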
Each line names hits and unclear results; the compound was inactive in the other large screens.

COc1cc(/C=C2\SC(=S)N(c3cccnc3)C2=O)ccc1O	SUMO1-SIM PPI 109, DSG3 Ab inh 68, DNMT1 block 57
COC(=O)c1ccc(CSc2nc(-c3ccccc3)cs2)o1	UHRF1 MBD2 ctr 21.5
CCOc1ccc(C(=O)COC(=O)Cc2n[nH]c(=O)c3ccccc23)cc1	SUMO1-SIM PPI 48 (no result: NS3 helicase inh)
CCCc1nc2ccc(Cl)cn2c1Cc1cccc(Cl)c1	none (no result: DSG3 Ab inh, NS3 helicase inh)
COc1cc(C(=O)NCCc2ccc(F)cc2)ccc1OCC(=O)N1CCOCC1	DSG3 Ab inh 86 (no result: MBD2 DNA inh, UHRF1 MBD2 ctr, NS3 helicase inh)
O=C(CNC(=O)C1CCCCC1)NNC(=O)c1ccc(Cl)cc1Cl	none
O=C(COC(=O)Cc1ccsc1)Nc1ccc(S(=O)(=O)N2CCOCC2)cc1	none
COc1cc(NC(=O)c2cccs2)c(C(=O)OCC(=O)NCc2ccco2)cc1OC	none
Cc1ccn2c(Cc3ccccc3)c(-c3ccccc3)nc2c1	UHRF1 MBD2 ctr 21 (no result: DSG3 Ab inh, NS3 helicase inh)
CN(Cc1nc(-c2cnccn2)no1)CC(O)c1ccccc1 (stereo not given)	none
Cc1nnc(SCC(=O)NC(=O)NCc2ccco2)s1	UHRF1 MBD2 ctr 30
CCC/C(=N\NC(=O)c1ccc(CSc2nncn2C)cc1)c1ccccc1	none
CCn1c2ccccc2c2cc(NC(=O)COC(=O)c3ccc(C)cc3)ccc21	none (no result: SUMO1-SIM PPI, DSG3 Ab inh, DNMT1 block, NS3 helicase inh)
O=C(CC1C(=O)NCCN1C(=O)Nc1ccc(C(F)(F)F)cc1)Nc1ccc(F)cc1 (stereo not given)	none
CCOc1ccc(N(CC(=O)NCc2ccc3c(c2)OCO3)C(=O)c2csnn2)cc1	none
O=C1CSc2ccc(C(=O)N3CCCC(C(=O)N4CCN(c5ccc(F)cc5)CC4)C3)cc2N1 (stereo not given)	none (no result: SUMO1-SIM PPI, DSG3 Ab inh, DNMT1 block, NS3 helicase inh)
N#C/C(C(=O)Nc1ccc(Cl)cc1)=C(/S)Nc1ccccc1	DSG3 Ab inh 74
Cc1cccc(NS(=O)(=O)Cc2ccccc2)n1	none (no result: DSG3 Ab inh)
COc1ccc(NC(=O)c2ccc3ccccc3c2)cc1	DSG3 Ab inh 97
CCCCN(C)CCCNC(=O)Cn1cc2c(n1)-c1c(oc(C(=O)N3CCCC3)c1C)CC2	UHRF1 MBD2 ctr 53 (no result: NS3 helicase inh)
CCOC(=O)c1[nH]c2cc(OC)c(OC)cc2c1NC(=O)c1nonc1C	none (no result: DSG3 Ab inh)
N=C1S/C(=C\c2cccc3ccccc23)C(=O)N1c1ccc(F)cc1	none
COC(=O)c1ccc(CN(C(=O)N2CCN(C)CC2)S(=O)(=O)c2ccc(C)cc2)cc1	none (no result: NS3 helicase inh)
COc1cc2c3c(c1)C1(C(=O)N3C(C)(C)C=C2C)C(C#N)=C(N)Oc2cc(C)oc(=O)c21 (stereo not given)	none
CCOC(=O)c1c(C)[nH]c(C)c1C(=O)CSc1nc2ccccc2c(=O)n1-c1ccccc1C	UHRF1 MBD2 ctr 21
Cc1nnn(C23CC4CC(CC(CC(=O)Nc5ccc(C)c(Cl)c5)(C4)C2)C3)n1	UHRF1 MBD2 ctr 27
CCOC(=O)c1nn(-c2ccccc2)c(=O)c2c(NC(C)=O)scc12	DSG3 Ab inh 62
Cc1cc(NC(=O)Cn2ccc([N+](=O)[O-])n2)no1	UHRF1 MBD2 ctr 23
Cc1c(N=C2SC(CC(=O)Nc3ccccc3)C(=O)N2CCN2CCOCC2)c(=O)n(-c2ccccc2)n1C (stereo not given)	UHRF1 MBD2 ctr 28
C/C(=N\Nc1cc(C)nc(-c2ccccc2)n1)c1cccc([N+](=O)[O-])c1	SUMO1-SIM PPI 48.3
Cc1ccc(-c2nc3c4ccccc4ccn3c2Cc2ccccc2)cc1	UHRF1 MBD2 ctr 21.2 (no result: NS3 helicase inh)
COc1cc(C(=O)N2CCN(S(=O)(=O)c3cccs3)CC2)cc(OC)c1C	UHRF1 MBD2 ctr 24
CCOC(=O)c1c(NC(=O)COC(=O)c2ccc(NC(=O)CC#N)cc2)sc(C(=O)NC)c1C	SUMO1-SIM PPI 57.2 (no result: NS3 helicase inh)
CCC(=O)c1cc2c(C)cc(=O)oc2c(C)c1OC(C)=O	none
COc1ccccc1/C=N/NC(=O)c1ccc(CN2C(=O)c3cccc4cccc2c34)cc1	DSG3 Ab inh 65
